Sampled rows, rich in hits. Any-hit rate of the full collection: about 2.7%.
Yeast growth inh: growth inhibitors of yeast BB579 in restrictive medium, primary screen, yeast lifespan-shortening project, S. cerevisiae; OD615, 48 h; inhibition, % at 10 µM; 140,000 compounds, 0.51% hits;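 active = inhibition above a set limit, 3 SD over the mean compound inhibition, cut at about 44% in these data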
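controls = amphotericin B 10 µg/mL, positive | assay system = DeaD yeast strain BB579 | schedule = 48 h compound exposure at 30 °C after 4 h preincubation | detection = OD615 turbidity measurement | medium = restrictive CSMM-D medium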
Yeast lifespan up: compounds extending yeast replicative lifespan, primary screen, S. cerevisiae, OD615 | S. cerevisiae growth with nicotinamide; deaD strain in restrictive glucose medium | inhibition of the nicotinamide effect, % at 10 µM | 130,000 compounds, 0.68% hits | AID 775, 2007;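 active = inhibition above a set limit, placed 3 SD over the median of all compounds, cut at about 26% in these data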;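 also: 0% = nicotinamide-treated wells and 100% = cells grown without nicotinamide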
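Buffer or medium: CSMM-D glucose medium, restrictive; test system: modified budding yeast, DeaD strain; compound: single dose 10 µM compound, 0.25% DMSO; schedule: culture preincubation 4 h, compound exposure 48 h, both 30 °C; detection: optical density (absorbance) at 615 nm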
RAM inhibit: inhibitors of the yeast RAM network, primary screen, dse1pr::URA3 reporter, 5-FOA selection; S. cerevisiae dse1pr::URA3 reporter, 5-FOA growth OD615, 2 d; analog-sensitive cbk1-as2 kinase mutant strain; inhibition, % at 50 µM; 190,000 compounds, 1.8% hits; AID 868, 2007;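 active = inhibition above a set limit, 3 SD over mean compound inhibition, cut at about 8.4% in these data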;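 also: 0% = DMSO-only wells with no growth and 100% = 10 µM 1-NA-PP1 full growth; inhibition rescues growth on 5-FOA so higher OD means more RAM inhibition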
sdo1 growth: growth rescue of sdo1-depleted yeast, primary screen, S. cerevisiae, bone marrow failure model | z-score at 10 µM | 140,000 compounds, 0.21% hits | S. cerevisiae sdo1-depleted JHY4D growth rescue, OD600 30 h; active compounds read high; pdr5 snq2 efflux-pump mutant strain;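 active = z-score above 3 at both the 24 hr and the 30 hr optical density reads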;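 also: z-score against mean and SD of all compound wells on the same plate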
RAM 5-FOA: 5-FOA growth of efflux-deficient control yeast, dose response, counter-screen for RAM network inhibitor project, S. cerevisiae, OD615; AID 1305, 2008; S. cerevisiae efflux-deficient reporter strain, 5-FOA growth OD615, 2 days; 1,200 tested, under 10 active; shares compounds with RAM inhibit; max inhibition, %; call rule not given here;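 also: plate controls were vehicle for no effect and reference inhibitor for full effect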
Numbers without * were called inactive; . = no result shown; [ ] = dose if it differs, or a comment.

SMILES | Yeast growth inh | Yeast lifespan up | RAM inhibit | sdo1 growth | RAM 5-FOA
COc1cc2c(cc1NC(=O)CSc1ccc(C)cc1)oc1ccccc12 | -63.3 | -1.2 | 4.3 | 0 | .
O=C(N/N=C/c1ccc(N2CCCCC2)o1)c1ccccc1[N+](=O)[O-] | -43.5 | 0.5 | -0.3 | 0.63 | .
C=CCn1c(C)cc(C(=O)CSc2nnc(NCc3ccccc3)s2)c1C | 64.0* | -8.9 | 14.2* | -2.23[9.2 µM] | 1.5
O=C(NCCn1cc(SCc2ccccc2)c2ccccc21)c1ccccc1F | -27.8 | 5.9 | 15.3* | -0.52 | 2.5
Cc1ccc(S(=O)(=O)N2c3cc(C)ccc3OCC2C(C)(C)C)cc1 (stereo not drawn) | -24.1 | -1.2 | 12.7* | -1.05 | 3.9
COc1cccc(CSc2nc3ccccc3cc2C=O)c1 | -54.2 | 84.2* | 11.8* | -1.78 | 6.0
O=C(O)CSc1ncn[nH]1 | -14.3 | -0.9 | 1.2 | 0.66 | .
COC(=O)c1c(NC(=O)c2ccc(C)cc2)sc(Cc2ccccc2)c1C | -22.7 | 1.2 | 13.8* | -1.68 | 3.9
CC1CCCN(S(=O)(=O)c2ccc(NC(=O)CN3CCN(C)CC3)cc2)C1 (stereo not drawn) | -94.7 | -5.0 | 0.9 | 1.07 | .
CC1(C)CC(=O)C(C2NCCc3ccccc32)=C(O)C1 (stereo not drawn) | -39.4 | 1.1 | -0.5 | 1.57 | .
CC1CCCCN1S(=O)(=O)c1ccc(S(=O)(=O)N(Cc2ccccc2)Cc2ccco2)cc1 (stereo not drawn) | -31.1 | . | 13.9* | -0.33 | 2.6
CC(C)(C)c1nc(SCC(=O)N2CCCC2)c2ccccc2n1 | . | . | 1.0 | . | .
COc1ccc(C(=O)NCC(=O)OCc2cccc(Br)c2)cc1 | -33.2 | -15.3 | 12.6* | 0.41 | 2.7
Cc1[nH]c(C(=O)O)c(C)c1C(=O)OC(C)C | -27.7 | -10.1 | 1.2 | 0.65 | .
CCN(Cc1ccccc1)S(=O)(=O)c1ccc(S(=O)(=O)N(Cc2ccccn2)Cc2ccco2)cc1 | -23.5 | -0.8 | 13.1* | -0.6 | 1.8
COc1cc(/C=N/OCC(=O)NC23CC4CC(CC(C4)C2)C3)ccc1OCc1ccccc1 | -35.5 | 2.8 | 11.7* | 0.83 | 3.9
CCCCCCOC(=O)c1ccc(NC(=O)c2cc(OC)c(OC)c(OC)c2Br)cc1 | -21.7 | 0.9 | 11.5* | -0.76 | 3.7
CCCCCc1ccc(-c2nnc(N)s2)cc1 | . | . | 4.0 | . | .
CN(C)S(=O)(=O)c1ccc2[nH]cc(/C=C/c3nc4ccccc4c(=O)n3-c3ccccc3)c2c1 | -34.3 | -3.0 | 13.3* | -0.28 | 6.0
Cc1ccc(CNC(=O)c2ccc3c(=O)n(CCCN4CCCC4=O)c(=S)[nH]c3c2)cc1 | -15.8 | -6.5 | 6.2 | 0.64 | .
COCCCN1C(=O)C(=O)/C(=C(/O)c2ccc(OC)cc2C)C1c1cccnc1 (stereo not drawn) | -2.8 | -6.3 | 0.8 | -0.59 | .
CCS(=O)(=O)NCCc1csc(-c2cccnc2)n1 | -15.3 | -1.4 | 0.6 | 0.24 | .
O=C(CSc1nnc(-c2ccco2)n1-c1ccccc1)N1CCOCC1 | -30.4 | -0.5 | 0.9 | 0.47 | .
Cc1cc(OC2CCCCC2)nc(-c2ccccc2O)n1 | -21.6 | -6.2 | 1.6 | -0.63 | .
O=C(CCN1C(=O)C2(OCCO2)c2ccccc21)c1ccccc1 | -18.2 | -3.5 | 0.7 | 0.09 | .
SMILES | Yeast growth inh | Yeast lifespan up | RAM inhibit | sdo1 growth | RAM 5-FOA
OC(COc1ccccc1)CSc1ncn[nH]1 (stereo not drawn) | -5.5 | -7.5 | -0.8 | 1.4 | .
COc1ccc(-c2nc(C#N)c(NCc3cccnc3)o2)cc1OC | 4.5 | -20.7 | -1.4 | 0.27 | .
CC(=O)Nc1ccc(S(=O)(=O)Nc2nc3ccccc3nc2Nc2ccc3ccccc3c2)cc1 | -22.5 | 1.6 | 15.9* | -1.13 | 2.6
C=CCn1c(SCC)nc2sc3c(c2c1=O)CCc1ccccc1-3 | -22.4 | 0.4 | 17.8* | 0.01 | 2.4
COCCn1c(SCC(=O)NCc2ccco2)nc2cccnc21 | -5.4 | -5.1 | 0.6 | -0.16 | .
CCC(=O)N1CCc2cc(S(=O)(=O)NC(Cc3ccccc3)C(=O)NC3CCCCC3)ccc21 (stereo not drawn) | -30.8 | 8.4 | 14.0* | 0.48 | 1.8
CCOC(=O)c1cc(C#N)c(Oc2cccc(C(F)(F)F)c2)nc1-c1ccccc1 | -15.6 | 3.2 | 12.7* | -0.01 | 1.9
Cc1[nH]c2ccccc2c1/C=C/c1nc2ccccc2c(=O)n1-c1ccc([N+](=O)[O-])cc1 | -7.0 | 3.6 | 11.5* | -0.56 | 4.3
COc1ccccc1C(NC(=O)C1CCCCC1)c1c(O)ccc2ccccc12 (stereo not drawn) | -1.1 | -2.6 | 11.8* | -0.95 | 4.9
COc1ccc(CCN(Cc2ccccn2)C(=S)Nc2ccccc2F)cc1OC | . | . | 0.9 | . | .
CCCCOC(=O)c1ccc(NC(=O)c2c(Cl)ccc(Cl)c2OC)cc1 | -36.2 | 0.3 | 17.9* | -0.18 | 3.0
COc1cc2c(cc1NC(=O)C(C)Sc1ccc(C)cc1)oc1ccccc12 (stereo not drawn) | -48.7 | -5.5 | 13.7* | -0.15 | 3.9
Cc1cc(Oc2ccc(Cl)cc2)nc(-c2ccccc2O)n1 | -41.2 | -11.1 | 13.8* | -1 | 1.5
O=C(NCc1ccccc1)/C(=C/c1ccc(OC(F)F)cc1)c1ccccc1 | -9.8 | -0.6 | 12.0* | -0.82 | 1.7
Cc1ccc(N=c2oc3cc(O)ccc3cc2C(N)=O)cc1 | -59.4 | -1.8 | 27.2* | -1.77 | 0.9
CCOc1ccc(C(C(=O)NC2CCCC2)N(Cc2ccccc2)C(=O)c2nsc(Cl)c2Cl)cc1 (stereo not drawn) | -24.2 | -6.7 | 4.6 | 0.93 | .
O=C(Nc1ccc(Br)cc1)c1cccc(S(=O)(=O)Nc2cnc3ccccc3c2)c1 | -21.3 | 4.3 | 15.2* | -0.87 | 2.2
O=C(CN(c1cccc([N+](=O)[O-])c1)S(=O)(=O)c1ccccc1)NCc1ccccc1 | -25.4 | 2.8 | 3.6 | -0.49 | .
CCn1ncc(C2=NOC(C(=O)NCc3ccccc3)C2)c1C (stereo not drawn) | -13.1 | -6.4 | 2.9 | 1.07 | .
CCC1CCCCN1C(=O)c1sc2ncnc(N(CC)CC)c2c1C (stereo not drawn) | . | . | 0.5 | . | .
COc1cccc(CNC(=O)CN2C(=O)CC(c3ccccc3)=Nc3ccccc32)c1 | . | . | 12.6* | . | 2.4
Cc1ccc(CN2CCSc3ccc(C(=O)NCc4ccco4)cc32)cc1 | . | . | 13.5* | . | 2.4
Cc1ccccc1-c1nnn(CC(=O)Nc2ccc3c(c2)OCCO3)n1 | . | . | 11.5* | . | 3.8
COC(=O)c1c(NC(=O)c2ccccc2)sc(Cc2ccccc2)c1C | -36.7 | -6.1 | 12.0* | -0.68 | 5.9
COc1ccc(CCNC(=O)CCN2C(=O)c3cccc4cccc(c34)C2=O)cc1OC | . | . | 4.9 | . | .
CC(C)c1ccc(NC(=O)COc2ccccn2)cc1 | . | . | 3.9 | . | .
O=C(COc1ccccc1C(=O)NCC1CCCO1)Nc1ccc(Br)cc1 (stereo not drawn) | . | . | 1.2 | . | .
